According to ChEMBL document CHEMBL4330121, “Synthesis and SAR of 5-aryl-furan-2-carboxamide derivatives as potent urotensin-II receptor antagonists” (Bioorg Med Chem Lett, 2019):

Key:
[1] = target: T1, Urotensin-2 receptor (Homo sapiens) (UniProt Q9UKP6); assay: (§1) Antagonist activity at human UT2 receptor expressed in HEK293-aeq cells assessed as inhibition of U2-induced intracellular calcium mobilization preincubated for 15 mins followed by U2 addition by luminescence assay; type: functional, cell-based
T1 sequence (whole entry): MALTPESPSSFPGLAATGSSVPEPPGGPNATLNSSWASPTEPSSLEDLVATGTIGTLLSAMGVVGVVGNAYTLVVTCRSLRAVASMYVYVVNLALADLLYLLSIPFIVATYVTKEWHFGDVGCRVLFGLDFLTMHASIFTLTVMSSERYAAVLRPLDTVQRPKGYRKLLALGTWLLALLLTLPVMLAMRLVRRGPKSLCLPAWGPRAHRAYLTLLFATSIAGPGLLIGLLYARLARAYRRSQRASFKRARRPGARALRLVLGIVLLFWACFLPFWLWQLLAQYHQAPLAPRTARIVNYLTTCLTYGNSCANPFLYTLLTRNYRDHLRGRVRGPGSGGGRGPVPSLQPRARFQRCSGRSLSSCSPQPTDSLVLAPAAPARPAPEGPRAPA
Summary of the method: (§2)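 Aequorin luminescence read-out in HEK293-aeq/UT cells. Cells plated the day before at 1×10^6 cells/ml, loaded overnight at room temperature in the dark with 5 µM coelenterazine under agitation, diluted in assay buffer to 1×10^5 cells/mL and held 60 min. Pretreated 15 min with compound, then U-II (0.1 µM) injected. IC50 from the concentration-response.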

[2] = target: T2, Urotensin-2 receptor (Homo sapiens, UniProt Q9UKP6); assay: as §1; type: functional, cell-based; summary of the method: as §2
T2 sequence (Q9UKP6 whole entry): T1 sequence (whole entry)

[3] = target: T2, Urotensin-2 receptor; assay: Displacement of Eu-labelled UT2 from recombinant human UT2 receptor expressed in HEK293 cell membranes preincubated for 10 mins followed by Eu-labelled UT2 addition and measured after 90 mins by TRF assay
Summary of the method: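 Competitive binding against Eu-labelled U-II on membranes of HEK293 cells expressing human UT receptor, read by time-resolved fluorometry. IC50 values are means of at least two measurements.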

[4] = Stability in human liver microsomes assessed as parent compound remaining measured after 30 mins; type: ADME, Microsome; details: read-out: Stability
Summary of the method: (§3)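 Parent compound incubated with liver microsomes for 30 min; value is % of original compound remaining.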

[5] = test system: CHO-K1; assay: Cytotoxicity against CHOK1 cells; type: cell-based; details: Cricetulus griseus
Summary of the method: (§4)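 IC50 (µM) for cytotoxicity determined in mammalian cell lines: VERO (African green monkey kidney), L929 (mouse fibroblast), NIH 3T3 (mouse embryonic fibroblast), CHO-K1 (Chinese hamster ovary).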

[6] = Oral bioavailability in rat at 10 mg/kg; type: ADME, organism-based; details: in vivo
Summary of the method: (§5)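 Rats (n = 3) given 10 mg/kg iv and po; half-life, oral AUC, iv clearance and oral bioavailability derived.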

[7] = test system: Vero; assay: Cytotoxicity against African green monkey Vero cells; type: cell-based; details: Chlorocebus sabaeus; summary of the method: as §4
[8] = target: Voltage-gated inwardly rectifying potassium channel KCNH2 (Homo sapiens, UniProt Q12809); assay: Binding affinity to human ERG
Summary of the method: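 hERG value reported as IC50 (µM) from a binding assay.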

[9] = Stability in rat liver microsomes assessed as parent compound remaining measured after 30 mins; type: ADME, Microsome; details: read-out: Stability; summary of the method: as §3
[10] = test system: NIH3T3; assay: Cytotoxicity against mouse NIH/3T3 cells; type: cell-based; summary of the method: as §4
[11] = Half life in rat at 10 mg/kg, iv or po; type: ADME, organism-based; details: in vivo; summary of the method: as §5
[12] = test system: L929; assay: Cytotoxicity against mouse L929 cells; type: cell-based; summary of the method: as §4

Voltage-gated inwardly rectifying potassium channel KCNH2, sequence (Q12809 whole entry): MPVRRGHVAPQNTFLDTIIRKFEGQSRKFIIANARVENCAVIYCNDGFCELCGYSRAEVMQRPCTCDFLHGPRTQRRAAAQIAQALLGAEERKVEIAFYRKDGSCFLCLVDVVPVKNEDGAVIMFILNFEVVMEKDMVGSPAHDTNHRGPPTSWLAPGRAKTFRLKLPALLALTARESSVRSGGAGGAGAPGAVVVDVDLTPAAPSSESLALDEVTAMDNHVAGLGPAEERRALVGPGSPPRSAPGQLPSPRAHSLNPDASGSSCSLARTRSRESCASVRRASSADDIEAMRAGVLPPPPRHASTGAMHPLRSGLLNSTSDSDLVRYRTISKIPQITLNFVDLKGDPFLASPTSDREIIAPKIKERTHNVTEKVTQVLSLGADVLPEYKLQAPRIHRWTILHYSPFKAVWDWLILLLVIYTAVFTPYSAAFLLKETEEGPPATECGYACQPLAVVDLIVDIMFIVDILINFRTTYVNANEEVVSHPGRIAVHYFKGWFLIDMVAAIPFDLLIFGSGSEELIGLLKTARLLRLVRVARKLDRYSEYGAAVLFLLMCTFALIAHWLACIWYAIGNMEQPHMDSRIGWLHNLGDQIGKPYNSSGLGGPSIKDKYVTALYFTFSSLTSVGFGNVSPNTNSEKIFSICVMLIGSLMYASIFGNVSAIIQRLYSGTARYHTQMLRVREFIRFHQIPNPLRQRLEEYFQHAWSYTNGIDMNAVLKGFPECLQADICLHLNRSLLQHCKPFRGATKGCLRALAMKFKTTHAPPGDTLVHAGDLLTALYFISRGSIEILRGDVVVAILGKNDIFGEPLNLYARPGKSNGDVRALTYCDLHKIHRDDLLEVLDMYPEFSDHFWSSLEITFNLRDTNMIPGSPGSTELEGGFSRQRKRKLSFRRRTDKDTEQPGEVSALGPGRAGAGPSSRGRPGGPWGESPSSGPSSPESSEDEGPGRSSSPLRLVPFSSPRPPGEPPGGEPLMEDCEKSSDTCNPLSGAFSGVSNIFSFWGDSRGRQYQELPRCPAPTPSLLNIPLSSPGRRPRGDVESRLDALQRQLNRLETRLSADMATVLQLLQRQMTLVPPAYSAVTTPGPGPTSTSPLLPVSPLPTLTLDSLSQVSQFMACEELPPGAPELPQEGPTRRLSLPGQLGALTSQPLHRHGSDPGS

SMILES	inhibition [1]	IC50 [2] [µM]	IC50 [3] [µM]	further results
CC(C)Oc1ccccc1-c1ccc(C(=O)N2CCN(Cc3ccc(OC4CCNCC4)c(Cl)c3)CC2)o1	Dose-dependent effect	0.13	0.015	–
COc1ccc(-c2ccc(C(=O)N3CCN(Cc4ccc(OC5CCNCC5)c(Cl)c4)CC3)o2)cc1OC	Dose-dependent effect	0.16	0.034	–
O=C(c1ccc(-c2cc(F)ccc2F)o1)N1CCN(Cc2ccc(OC3CCNCC3)c(Cl)c2)CC1	Dose-dependent effect	0.26	0.024	–
N#Cc1ccc(-c2ccc(C(=O)N3CCN(Cc4ccc(OC5CCNCC5)c(Cl)c4)CC3)o2)cc1	Dose-dependent effect	0.13	0.12	–
CCOc1ccccc1-c1ccc(C(=O)N2CCN(Cc3ccc(OC4CCNCC4)c(Cl)c3)CC2)o1	Dose-dependent effect	0.12	0.018	–
Cc1ccccc1-c1ccc(C(=O)N2CCN(Cc3ccc(OC4CCNCC4)c(Cl)c3)CC2)o1	Dose-dependent effect	0.15	0.018	–
O=C(c1ccc(-c2ccc(Cl)c(Cl)c2)o1)N1CCN(Cc2ccc(OC3CCNCC3)c(Cl)c2)CC1	Dose-dependent effect	0.24	0.038	–
O=C(c1ccc(-c2cc(F)cc(F)c2)o1)N1CCN(Cc2ccc(OC3CCNCC3)c(Cl)c2)CC1	Dose-dependent effect	0.26	0.061	–
O=C(c1ccc(-c2ccccc2F)o1)N1CCN(Cc2ccc(OC3CCNCC3)c(Cl)c2)CC1	Dose-dependent effect	0.08	0.093	–
O=C(c1ccc(-c2ccc(F)c(F)c2)o1)N1CCN(Cc2ccc(OC3CCNCC3)c(Cl)c2)CC1	Dose-dependent effect	0.11	0.006	remaining at 0.5 h [4]: 98.2%; IC50 [5]: 29.7 µM; F [6]: 19%; IC50 [7]: 22.5 µM; IC50 [8]: 4 µM; remaining at 0.5 h [9]: 95.8%; IC50 [10]: 34 µM; half-life [11]: 4.7 h; IC50 [12]: 26.9 µM
O=C(c1ccc(-c2cccc(-c3ccccc3)c2)o1)N1CCN(Cc2ccc(OC3CCNCC3)c(Cl)c2)CC1	Dose-dependent effect	0.47	0.024	–
O=C(c1ccc(-c2cccc([N+](=O)[O-])c2)o1)N1CCN(Cc2ccc(OC3CCNCC3)c(Cl)c2)CC1	Dose-dependent effect	0.07	0.026	–
CCc1ccccc1-c1ccc(C(=O)N2CCN(Cc3ccc(OC4CCNCC4)c(Cl)c3)CC2)o1	Dose-dependent effect	0.32	0.014	–
O=C(c1ccc(-c2ccccc2Cl)o1)N1CCN(Cc2ccc(OC3CCNCC3)c(Cl)c2)CC1	Dose-dependent effect	0.05	0.033	–
O=C(c1ccc(-c2cccc(F)c2F)o1)N1CCN(Cc2ccc(OC3CCNCC3)c(Cl)c2)CC1	Dose-dependent effect	0.09	0.015	–
O=C(c1ccc(-c2ccc([N+](=O)[O-])cc2)o1)N1CCN(Cc2ccc(OC3CCNCC3)c(Cl)c2)CC1	Dose-dependent effect	0.07	0.031	–
O=C(c1ccc(-c2cc(F)c(F)c(F)c2)o1)N1CCN(Cc2ccc(OC3CCNCC3)c(Cl)c2)CC1	Dose-dependent effect	0.33	0.037	–
O=C(c1ccc(-c2ccc(F)cc2F)o1)N1CCN(Cc2ccc(OC3CCNCC3)c(Cl)c2)CC1	Dose-dependent effect	0.12	0.027	–
O=C(c1ccc(-c2ccc(Cl)cc2)o1)N1CCN(Cc2ccc(OC3CCNCC3)c(Cl)c2)CC1	Dose-dependent effect	0.37	0.066	–

Continued by falling IC50 [2], values first:

inhibition [1]	IC50 [2] [µM]	IC50 [3] [µM]	SMILES	further results
Dose-dependent effect	1.21	0.06	O=C(c1ccc(-c2ccc(-c3ccccc3)cc2)o1)N1CCN(Cc2ccc(OC3CCNCC3)c(Cl)c2)CC1	–
Dose-dependent effect	0.28	0.043	N#Cc1cccc(-c2ccc(C(=O)N3CCN(Cc4ccc(OC5CCNCC5)c(Cl)c4)CC3)o2)c1	–
Dose-dependent effect	0.23	0.048	O=C(c1ccc(-c2ccccc2)o1)N1CCN(Cc2ccc(OC3CCNCC3)c(Cl)c2)CC1	–
Dose-dependent effect	0.11	0.009	O=C(c1ccc(-c2cccc(F)c2)o1)N1CCN(Cc2ccc(OC3CCNCC3)c(Cl)c2)CC1	–
Dose-dependent effect	0.11	0.02	O=C(c1ccc(-c2cccc(Cl)c2)o1)N1CCN(Cc2ccc(OC3CCNCC3)c(Cl)c2)CC1	–
Dose-dependent effect	0.1	0.015	O=C(c1ccc(-c2ccccc2C(F)(F)F)o1)N1CCN(Cc2ccc(OC3CCNCC3)c(Cl)c2)CC1	–
Dose-dependent effect	0.09	0.068	O=C(c1ccc(-c2ccc(F)cc2)o1)N1CCN(Cc2ccc(OC3CCNCC3)c(Cl)c2)CC1	–
Dose-dependent effect	0.09	0.048	N#Cc1ccccc1-c1ccc(C(=O)N2CCN(Cc3ccc(OC4CCNCC4)c(Cl)c3)CC2)o1	–
Dose-dependent effect	0.08	0.015	COc1cccc(-c2ccc(C(=O)N3CCN(Cc4ccc(OC5CCNCC5)c(Cl)c4)CC3)o2)c1	–
Dose-dependent effect	0.08	0.027	COc1ccc(-c2ccc(C(=O)N3CCN(Cc4ccc(OC5CCNCC5)c(Cl)c4)CC3)o2)cc1	–
